# Measured values as given in ChEMBL document CHEMBL1143786, “Constrained analogs of CB-1 antagonists: 1,5,6,7-Tetrahydro-4H-pyrrolo[3,2-c]pyridine-4-one derivatives” (Bioorg Med Chem Lett, 2007).
# Assays:
# Cannabinoid receptor 1 [1] = molecular target: T1, Cannabinoid receptor 1 (Homo sapiens, UniProt P21554); assay: Displacement of [3H]CP-55940 from human CB1 receptor expressed in HEK cells; type: cell-based, HEK293
# Outline: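 Membranes from HEK 293 cells expressing human CB-1, suspended in ice-cold 50 mM Tris pH 7.4, 2.5 mM EDTA, 5 mM MgCl2, 0.1% fatty acid free BSA; 3.3 µg protein incubated with 0.3 nM [3H]CP 55940 and graded compound, 30 °C, 90 min with shaking, triplicate. Nonspecific binding defined with 10 µM WIN 55212-2; filtration through GF/C, scintillation counting; Ki via Cheng–Prusoff from nonlinear-regression IC50.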
# Cannabinoid receptor 2 = Cannabinoid receptor 2 (Homo sapiens, UniProt P34972); assay: Displacement of [3H]CP-55940 from human CB2 receptor expressed in HEK cells; type: cell-based, HEK293
# Outline: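 Membranes from HEK 293 cells expressing human CB-2, in ice-cold 50 mM Tris pH 7.4, 2.5 mM EDTA, 5 mM MgCl2, 0.1% fatty-acid-free BSA. 3.3 µg protein with 0.3 nM [3H]CP 55940 and varying competitor, triplicate, 30 °C for 90 min with shaking. Nonspecific binding with 10 µM WIN 55212-2. Filtration onto GF/C, scintillation counting; Ki from IC50 by Cheng–Prusoff.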
# Rattus norvegicus [2] = assay: Reduction in body weight in genetically obese Zucker rat at 5 mg/kg, po qd; type: functional; set-up: scale not given: the % may be the effect or the level left
# Outline: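 Zucker fa/fa rats, single-housed on grid floors, sham-dosed with vehicle for at least 5 days, then weight-matched on 2-day baseline. Daily oral dosing at 5 mg/kg, 2 mL/kg, in PEG/methanesulfonic acid (80:20) before the nocturnal feeding phase. Body weight recorded daily over 9 days; mean ± SEM, 9–10 rats/group.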
# [3] = Cmax in Wistar rat at 10 mg/kg, po; type: ADME, organism-based; set-up: dose 10 mg/kg, route oral; settings: in vivo
# Outline: (§1)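 Male Wistar rats, single oral dose of 10 mg/kg. Plasma exposure measured as Cmax and as AUC over 0–2 h.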
# Rattus norvegicus [4] = assay: Reduction in food intake in fasted-refed Wistar rat at 10 mg/kg, po after 4 hrs; type: functional; set-up: scale not given: the % may be the effect or the level left
# Outline: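 Wistar rats fasted overnight (18 h), then given vehicle or compound orally at 10 mg/kg as a suspension in 30% cyclodextrin, 2 mL/kg, 1 h before re-feeding. Cumulative food intake from pre-weighed jars at 30, 60, 90, 180 and 240 min.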
# [5] = AUC ( 0 to 2 hrs) in Wistar rat at 10 mg/kg, po; type: ADME, organism-based; set-up: time < 2 hr, dose 10 mg/kg, route oral; settings: plasma; outline: as §1
# Cannabinoid receptor 1 [6] = molecular target: T1, Cannabinoid receptor 1; assay: Antagonist activity at CB1 receptor; type: functional
# T1 sequence (P21554 whole entry): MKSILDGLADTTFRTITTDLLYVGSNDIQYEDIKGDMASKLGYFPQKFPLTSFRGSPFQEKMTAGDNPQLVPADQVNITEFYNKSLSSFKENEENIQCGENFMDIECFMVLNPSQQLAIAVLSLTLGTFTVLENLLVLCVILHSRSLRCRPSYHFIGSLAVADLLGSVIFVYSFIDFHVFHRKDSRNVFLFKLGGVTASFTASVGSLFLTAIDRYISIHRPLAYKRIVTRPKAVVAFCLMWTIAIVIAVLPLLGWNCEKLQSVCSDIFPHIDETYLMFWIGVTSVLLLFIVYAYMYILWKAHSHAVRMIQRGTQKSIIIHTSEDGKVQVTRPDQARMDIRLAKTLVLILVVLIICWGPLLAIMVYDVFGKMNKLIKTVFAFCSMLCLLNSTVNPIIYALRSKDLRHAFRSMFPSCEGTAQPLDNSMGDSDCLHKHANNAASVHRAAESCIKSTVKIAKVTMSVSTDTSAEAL
# Chain of Cannabinoid receptor 2 (P34972 whole entry): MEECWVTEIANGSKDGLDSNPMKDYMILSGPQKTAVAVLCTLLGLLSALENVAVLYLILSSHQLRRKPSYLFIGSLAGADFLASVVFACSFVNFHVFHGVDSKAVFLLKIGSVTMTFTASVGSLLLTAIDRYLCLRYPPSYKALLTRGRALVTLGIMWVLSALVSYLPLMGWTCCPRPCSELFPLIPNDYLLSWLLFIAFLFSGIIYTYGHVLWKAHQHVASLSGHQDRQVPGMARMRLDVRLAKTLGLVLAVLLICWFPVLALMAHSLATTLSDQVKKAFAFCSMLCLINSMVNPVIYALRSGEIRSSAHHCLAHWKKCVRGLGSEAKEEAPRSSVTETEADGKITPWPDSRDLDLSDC
SMILES,Ki (Cannabinoid receptor 1 [1]) [nM],IC50 (Cannabinoid receptor 1 [1]) [nM],other results
Cc1c2c(n(-c3ccccc3Cl)c1-c1ccc(Cl)cc1)CCN(N1CCCCC1)C2=O,3.5,–,Ki (Cannabinoid receptor 2): 1100 nM
Cc1c2c(n(-c3ccc(Cl)cc3Cl)c1-c1cccc(N)c1)CCN(C1CCCCC1)C2=O,450,–,–
Cc1c2c(n(-c3ccc(Cl)cc3Cl)c1-c1ccc(C(F)(F)F)cc1)CCN(C1CCCCC1)C2=O,4.1,–,–
Cc1cn(-c2ccc(Cl)cc2Cl)c2c1C(=O)N(C1CCCCC1)CC2,240,–,–
COc1ccc(-c2c(C)c3c(n2-c2ccccc2Cl)CCN(N2CCCCC2)C3=O)cc1,20,–,Activity (Rattus norvegicus [2]): -3%; Cmax [3]: 620 nM; Activity (Rattus norvegicus [4]): 36%; AUC(0-t) at 2 h [5]: 0.58 µM·h; Ki (Cannabinoid receptor 2): 850 nM
Cc1ccccc1-n1c2c(c(C)c1-c1ccc(C(F)(F)F)cc1)C(=O)N(C1CCCCC1)CC2,–,9.3,–
COc1ccc(-c2c(C)c3c(n2-c2ccccc2C)CCN(C2CCCCC2)C3=O)cc1,–,22,–
Cc1c2c(n(-c3c(Cl)cccc3Cl)c1-c1ccc(Cl)cc1)CCN(C1CCCCC1)C2=O,200,–,–
Cc1c2c(n(-c3ccc(Cl)cc3Cl)c1-c1ccccc1)CCN(C1CCCCC1)C2=O,–,16,–
Cc1c2c(n(-c3ccc(Cl)cc3)c1-c1ccc(Cl)cc1)CCN(C1CCCCC1)C2=O,> 2500,–,–
Cc1c2c(n(-c3ccc(Cl)cc3Cl)c1-c1ccc(C(=O)O)cc1)CCN(C1CCCCC1)C2=O,> 2500,–,–
Cc1c2c(n(-c3ccc(Cl)cc3Cl)c1-c1ccco1)CCN(C1CCCCC1)C2=O,–,20,–
COc1ccc(-c2c(C)c3c(n2-c2ccc(Cl)cc2Cl)CCN(C2CCCCC2)C3=O)cc1,7.9,–,–
Cc1c2c(n(-c3ccc(Cl)cc3Cl)c1-c1ccc(N)cc1)CCN(C1CCCCC1)C2=O,920,–,–
C=Cc1ccc(-c2c(C)c3c(n2-c2ccc(Cl)cc2Cl)CCN(C2CCCCC2)C3=O)cc1,9.8,–,–
Cc1ccc(-c2c(C)c3c(n2-c2ccc(Cl)cc2Cl)CCN(C2CCCCC2)C3=O)cc1,10,–,–
COc1ccc(-c2c(C)c3c(n2-c2ccc(Cl)cc2Cl)CCN(C2CCCCC2)C3=O)cc1OC,5.5,–,–
COc1cccc(-c2c(C)c3c(n2-c2ccc(Cl)cc2Cl)CCN(C2CCCCC2)C3=O)c1,–,6.8,–

SMILES,Ki (Cannabinoid receptor 1 [1]) [nM],IC50 (Cannabinoid receptor 1 [1]) [nM],other results
Cc1c2c(n(-c3ccc(Cl)cc3Cl)c1-c1cccc(C(F)(F)F)c1)CCN(C1CCCCC1)C2=O,–,67,–
Cc1cccc(-c2c(C)c3c(n2-c2ccc(Cl)cc2Cl)CCN(C2CCCCC2)C3=O)c1,–,17,–
Cc1c2c(n(-c3ccc(Cl)cc3Cl)c1-c1ccc(Cl)cc1)CCN(N1CCCCC1)C2=O,2.2,–,Kb (Cannabinoid receptor 1 [6]): 12 nM; Ki (Cannabinoid receptor 2): 1300 nM
Cc1c2c(n(-c3ccc(Cl)cc3Cl)c1-c1cccnc1)CCN(C1CCCCC1)C2=O,390,–,–
Cc1c2c(n(-c3ccc(Cl)cc3Cl)c1-c1ccsc1)CCN(C1CCCCC1)C2=O,–,37,–
Cc1c2c(n(-c3ccc(Cl)cc3Cl)c1-c1ccc(Cl)cc1)CCN(C1CCCCC1)C2=O,7.5,–,Cmax [3]: < 50 nM; Kb (Cannabinoid receptor 1 [6]): 6.5 nM; Ki (Cannabinoid receptor 2): 8300 nM
Cc1c2c(n(-c3ccc(Cl)cc3Cl)c1-c1ccc(F)cc1)CCN(C1CCCCC1)C2=O,6,–,–
Cc1c2c(n(-c3ccc(Cl)cc3Cl)c1-c1cc3ccccc3s1)CCN(C1CCCCC1)C2=O,–,23,–
Cc1c(C(=O)NN2CCCCC2)nn(-c2ccc(Cl)cc2Cl)c1-c1ccc(Cl)cc1 [RIMONABANT],–,–,Activity (Rattus norvegicus [2]): -5.6%
CSc1ccc(-c2c(C)c3c(n2-c2ccc(Cl)cc2Cl)CCN(C2CCCCC2)C3=O)cc1,> 2500,–,–
Cc1c2c(n(-c3ccc(Cl)cc3)c1-c1ccc(Cl)cc1Cl)CCN(C1CCCCC1)C2=O,> 2500,–,–
COc1ccc(-c2c(C)c3c(n2-c2ccccc2Cl)CCN(C2CCCCC2)C3=O)cc1,7.5,–,–
Cc1c2c(n(-c3ccc(Cl)cc3Cl)c1-c1ccc3c(c1)OCO3)CCN(C1CCCCC1)C2=O,–,12,–
Cc1c2c(n(-c3ccc(Cl)cc3Cl)c1-c1cccs1)CCN(C1CCCCC1)C2=O,–,19,–
Cc1ccccc1-n1c2c(c(C)c1-c1ccc(F)cc1)C(=O)N(C1CCCCC1)CC2,–,40,–
Cc1c2c(n(-c3ccccc3Cl)c1-c1ccc(Cl)cc1)CCN(C1CCCCC1)C2=O,2.8,–,–
COc1ccc(-c2c(C)c3c(n2-c2ccccc2C)CCN(N2CCCCC2)C3=O)cc1,74,–,–
